Data set [1] in a line: Half life in human liver microsomes after 30 mins. The format is ADME, Microsome. The method in brief:
(§1)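 Drug incubated with liver microsomes of the stated species (rat, nude mouse, human) for 30 min; half-life of drug determined.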
For orientation: Microsomes from liver hold many membrane-bound enzymes, among them those of drug oxidation.

A short description of data set [2]: Half life in nude mouse liver microsomes after 30 mins. The format is ADME, Microsome. The method in brief: as §1
The nature of data set [3]: Half life in rat liver microsomes after 30 mins. The format is ADME, Microsome. The essentials:
as §1

The subject of the next data set is MDA-MB-361. The data set is described as follows: cells. As to conditions: Homo sapiens, MDA-MB-361, 72 h.
The nature of data set [4]: Aqueous solubility of the compound at pH 7.4. Type of data set: physicochemical. Conditions: buffer.
The subject of a further data set is PC-3. The data set is described as follows: cells. Conditions: Homo sapiens, PC-3, 72 h.
The target of data set [5] is Phosphatidylinositol 4,5-bisphosphate 3-kinase catalytic subunit alpha isoform (Homo sapiens, UniProt P42336). The data set is described as follows: Inhibition of human PI3Kalpha expressed in SF9 insect cells after 2 hrs by fluorescence polarization assay. On the technique in general: Polarisation of emitted light reports the rotation of a fluorescent probe.
Sequence of Phosphatidylinositol 4,5-bisphosphate 3-kinase catalytic subunit alpha isoform (P42336 whole entry, canonical isoform): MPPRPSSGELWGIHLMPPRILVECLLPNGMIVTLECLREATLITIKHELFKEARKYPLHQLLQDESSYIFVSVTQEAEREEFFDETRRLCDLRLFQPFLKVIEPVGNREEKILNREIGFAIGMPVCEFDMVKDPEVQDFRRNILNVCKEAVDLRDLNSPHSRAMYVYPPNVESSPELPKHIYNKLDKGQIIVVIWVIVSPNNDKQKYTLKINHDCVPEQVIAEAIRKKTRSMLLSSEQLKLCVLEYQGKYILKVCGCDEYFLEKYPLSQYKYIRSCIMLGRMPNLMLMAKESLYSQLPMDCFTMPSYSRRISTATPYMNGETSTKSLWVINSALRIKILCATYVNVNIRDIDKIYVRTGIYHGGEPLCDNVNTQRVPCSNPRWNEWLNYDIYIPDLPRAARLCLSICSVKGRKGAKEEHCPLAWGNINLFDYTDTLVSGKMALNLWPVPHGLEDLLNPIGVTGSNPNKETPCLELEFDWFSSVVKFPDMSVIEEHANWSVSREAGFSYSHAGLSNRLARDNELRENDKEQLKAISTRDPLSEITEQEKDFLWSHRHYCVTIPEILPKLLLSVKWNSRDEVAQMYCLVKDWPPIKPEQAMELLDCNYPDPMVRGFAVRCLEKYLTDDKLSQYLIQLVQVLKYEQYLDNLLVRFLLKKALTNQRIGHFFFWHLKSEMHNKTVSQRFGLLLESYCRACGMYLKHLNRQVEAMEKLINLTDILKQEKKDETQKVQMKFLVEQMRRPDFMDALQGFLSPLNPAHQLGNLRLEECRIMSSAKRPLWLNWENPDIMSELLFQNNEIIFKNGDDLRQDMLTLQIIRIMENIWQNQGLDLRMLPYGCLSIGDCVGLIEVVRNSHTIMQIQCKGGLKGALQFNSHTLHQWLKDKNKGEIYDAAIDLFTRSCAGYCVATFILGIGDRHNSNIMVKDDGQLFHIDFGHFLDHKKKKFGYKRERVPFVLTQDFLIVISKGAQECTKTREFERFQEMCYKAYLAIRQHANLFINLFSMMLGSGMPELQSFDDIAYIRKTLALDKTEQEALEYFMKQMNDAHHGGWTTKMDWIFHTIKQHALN
The target in data set [6] is Serine/threonine-protein kinase mTOR (Homo sapiens, UniProt P42345). In words: Inhibition of mTOR.
Data set [7] concerns Mus musculus. The data set is described as follows: In vivo inhibition of PI3K/mTOR in human MDA-MB-361 cells xenografted nude mouse assessed as induction of cleaved poly-adenosine-diphosphate-ribose polymerase at 50 mg/kg, iv after 8 hrs by immunoblotting. On the set-up: dose 50 mg/kg. Type of data set: functional, organism-based. In general terms: Xenograft models place foreign cells or tissue in a host animal.

The species entered for data set [8] is Mus musculus. As to conditions: MDA-MB-361, 25 mg/kg.
The species entered for data set [9] is Mus musculus. As to conditions: MDA-MB-361, 25 mg/kg. This is another data set of the same source.
The species entered for data set [10] is Mus musculus. Conditions: MDA-MB-361, 25 mg/kg. This is another data set of the same source.
Data set [11] is filed under the species Mus musculus. As to conditions: MDA-MB-361, 25 mg/kg. The source holds these as a separate data set.
Data set [12] is filed under the species Mus musculus. As to conditions: MDA-MB-361, 25 mg/kg. The source holds these as a separate data set.
The species named for data set [13] is Mus musculus. As to conditions: MDA-MB-361, 10 mg/kg.
The species named for data set [14] is Mus musculus. Conditions: MDA-MB-361, 10 mg/kg. This is another data set of the same source.
The species named for data set [15] is Mus musculus. As to conditions: MDA-MB-361, 10 mg/kg. The source holds these as a separate data set.
Data set [16] is filed under the species Mus musculus. Conditions: MDA-MB-361, 10 mg/kg. The source holds these as a separate data set.
The species entered for data set [17] is Mus musculus. As to conditions: MDA-MB-361, 10 mg/kg. The source holds these as a separate data set.

SMILES strings stand for the structures. In brackets after ≈: the same amount, converted by molar mass. Activity calls are given as the source filed them.

In general, half-life refers to the time needed for the level to fall by half in the phase considered. A high value points to slow loss. The term IC50 denotes the concentration that gives 50% inhibition. A low value points to inhibition by little substance. As usually defined, the solubility is the concentration that dissolves in the medium under given conditions.

For `CC(C)Oc1nc(-c2ccc(NC(=O)Nc3ccc(C(=O)N4CCN(C)CC4)cc3)cc2)nc(N2CCOCC2)n1`, the values for the half-life in data set [1], in data set [2] and in data set [3] were over 30 min, over 30 min and 17 min, respectively.

As to `COc1nc(-c2ccc(NC(=O)Nc3ccc(C(=O)NCCN4CCCCC4)cc3)cc2)nc(N2CCOCC2)n1`, the half-life in [1], in [2] and in [3] was over 30 min each time. In addition, the IC50 was under 31 nM with MDA-MB-361 and 69 nM in the data set with PC-3. For the same molecule, the solubility in data set [4] is over 100 µg/mL.

As for `COc1nc(-c2ccc(NC(=O)Nc3ccc(C(=O)N4CCN(C)CC4)cc3)cc2)nc(N2CCOCC2)n1`, the values for the half-life in data set [1], in [2] and in data set [3] were over 30 min, over 30 min and 16 min, respectively. Also, the IC50 in the data set on MDA-MB-361 came out at 35 nM; in [5], 1.2 nM; in the data set with PC-3, 91 nM. Moreover, the solubility in data set [4] worked out at 3 µg/mL (≈ 5.63 µM).

In the case of `COc1nc(-c2ccc(NC(=O)Nc3ccc(C(=O)N(C)CCN(C)C)cc3)cc2)nc(N2CCOCC2)n1`, the half-life in data set [1] is over 30 min; in data set [2], over 30 min; in data set [3], 15 min. Also, the half-maximal inhibitory concentration (IC50) is 15 nM in the data set with MDA-MB-361 and 34 nM in the data set on PC-3. In addition, the solubility in [4] is over 100 µg/mL.

`O=C(Nc1ccc(C(=O)NCCN2CCCCC2)cc1)Nc1ccc(-c2nc(O[C@H]3CCOC3)nc(N3CCOCC3)n2)cc1`: the half-life in data set [1] is over 30 min; in [2] it was over 30 min; in [3], 27 min. Also, the half-maximal inhibitory concentration (IC50) with MDA-MB-361 is 5 nM; in [6], 0.4 nM; with PC-3, 18 nM. This molecule returned a solubility in [4] of 1 µg/mL (≈ 1.62 µM).

As to `CN1C2CCC1CC(Oc1nc(-c3ccc(NC(=O)Nc4ccc(C(N)=O)cc4)cc3)nc(N3CCOCC3)n1)C2` (stereo not drawn), the solubility in data set [4] was found to be 62 µg/mL (≈ 111 µM). This molecule displayed a half-life in data set [3] of 4 min.

Consider `CCn1nnc2c(N3CCOCC3)nc(-c3ccc(NC(=O)Nc4ccc(C(=O)N5CCN(C)CC5)cc4)cc3)nc21`, for which the half-life in [1] and in [2] was over 30 min each time. In addition, the values for the IC50 (in the data set with MDA-MB-361; in data set [6]) were 8 nM and 2 nM, respectively. The inhibition entry in the data set on Mus musculus [7] is “Active”.

With `CN(C)C1CCN(C(=O)c2ccc(NC(=O)Nc3ccc(-c4nc(O[C@H]5CCOC5)nc(N5CCOCC5)n4)cc3)cc2)CC1`, the half-life in [1] is 18 min; in data set [2], over 30 min.

As for `CN1CCN(C(=O)c2ccc(NC(=O)Nc3ccc(-c4nc(N5CCOCC5)[nH]c(=O)n4)cc3)cc2)CC1`, the half-inhibitory concentration (IC50) in the data set on MDA-MB-361 and in the data set on PC-3 was over 1000 nM throughout. The same molecule returned a half-life in data set [3] of over 30 min.

With `O=C(Nc1ccc(C(=O)NCCN2CCCC2)cc1)Nc1ccc(-c2nc(O[C@H]3CCOC3)nc(N3CCOCC3)n2)cc1`, the results for the half-life in [1], in data set [2] and in [3] were over 30 min, over 30 min and 28 min, respectively. Further, the IC50 in the data set with MDA-MB-361 is 8 nM; in data set [6] it was 0.3 nM; in the data set on PC-3 it was 27 nM. The same molecule yielded a solubility in data set [4] of 23 µg/mL (≈ 38.2 µM).

`CC(C)Oc1nc(-c2ccc(NC(=O)Nc3ccc(C(=O)N(C)CCN(C)C)cc3)cc2)nc(N2CCOCC2)n1`: the half-life in data set [1] is over 30 min; in data set [2], 23 min; in data set [3], over 30 min. Besides, the solubility in data set [4] amounted to 15 µg/mL (≈ 26.7 µM).

`COc1nc(-c2ccc(NC(=O)Nc3ccc(C(=O)N4CCNC(C)(C)C4)cc3)cc2)nc(N2CCOCC2)n1`: the half-life in data set [1] was over 30 min; in data set [2], over 30 min; in [3], 29 min. For the same molecule, the IC50 in the data set on MDA-MB-361 stood at 30 nM; in data set [6], 18.5 nM; in data set [5] it was 1.4 nM; in the data set with PC-3, 111 nM. The solubility in data set [4] was found to be 61 µg/mL (≈ 112 µM).

In turn, `CN1CCN(C(=O)c2ccc(NC(=O)Nc3ccc(-c4nc(OC5COC5)nc(N5CCOCC5)n4)cc3)cc2)CC1` came in with a solubility in data set [4] of 4 µg/mL (≈ 6.96 µM). Besides, the half-life in [3] was over 30 min.

For the molecule `CN1CCN(C(=O)c2ccc(NC(=O)Nc3ccc(-c4nc(O[C@H]5CCOC5)nc(N5CCOCC5)n4)cc3)cc2)CC1`, the half-life is 15 min in data set [1], over 30 min in data set [2] and 20 min in [3]. This molecule registered a solubility in data set [4] of 1 µg/mL (≈ 1.7 µM).

As to `CN(C)CCN(C)C(=O)c1ccc(NC(=O)Nc2ccc(-c3nc(O[C@H]4CCOC4)nc(N4CCOCC4)n3)cc2)cc1`, the inhibition result in the data set filed under Mus musculus [8], in the data set filed under Mus musculus [9], in the data set listed under Mus musculus [10], in the data set filed under Mus musculus [11] and in the data set listed under Mus musculus [12] was “Active” in each case. The figures for the half-life in data set [1], in data set [2] and in data set [3] were over 30 min, over 30 min and 27 min, respectively. In data set [4], this molecule returned a solubility of over 100 µg/mL.

On to `CC(C)Oc1nc(-c2ccc(NC(=O)Nc3ccc(C(=O)NCCN(C)C)cc3)cc2)nc(N2CCOCC2)n1`, for which the half-life in data set [1], in [2] and in data set [3] was over 30 min throughout. The figures for the half-maximal inhibitory concentration (IC50) (in the data set with MDA-MB-361; in data set [6]; in the data set on PC-3) were 11 nM, 0.4 nM and 41 nM, respectively. Besides, the concentration in solution in data set [4] (solubility) was 3 µg/mL (≈ 5.47 µM).

Regarding `COc1nc(-c2ccc(NC(=O)Nc3ccc(C(=O)NCCN(C)C)cc3)cc2)nc(N2CCOCC2)n1`, the half-life in data set [1], in data set [2] and in [3] was over 30 min in each case. Besides, the concentration for half-maximal inhibition (IC50) with MDA-MB-361 is under 31 nM; with PC-3 it was 71 nM. Further, the solubility in data set [4] was over 100 µg/mL.

Regarding `CNCCN(C)C(=O)c1ccc(NC(=O)Nc2ccc(-c3nc(OC)nc(N4CCOCC4)n3)cc2)cc1`, the half-life in [1], in [2] and in data set [3] was over 30 min in each case. For the same molecule, the values for the IC50 with MDA-MB-361 and in the data set on PC-3 were 110 nM and 374 nM, respectively. Also, in [4], the solubility was over 100 µg/mL.

As to `CN(C)C1CCN(C(=O)c2ccc(NC(=O)Nc3ccc(-c4nc(N5CCOCC5)nc(N5CCOCC5)n4)cc3)cc2)CC1` [GEDATOLISIB], the inhibition entry in the data set filed under Mus musculus [8], in the data set filed under Mus musculus [9], in the data set filed under Mus musculus [13], in the data set listed under Mus musculus [14], in the data set filed under Mus musculus [15] and in the data set listed under Mus musculus [10] was “Active” throughout. The inhibition result in the data set filed under Mus musculus [16], in the data set filed under Mus musculus [11], in the data set filed under Mus musculus [12] and in the data set filed under Mus musculus [17] was “Active” throughout. Further, the half-life in [1], in data set [2] and in data set [3] was over 30 min throughout. The molecule also displayed a solubility in data set [4] of 15 µg/mL (≈ 24.4 µM).

(Values after ChEMBL document CHEMBL1806467 (Bioorg Med Chem Lett, 2011).)
